Assay outcomes deposited in PubChem by Johns Hopkins Ion Channel Center.
KCNQ1 block = inhibitors of human KCNQ1 channel, primary screen, cell-based, thallium flux, high-throughput | Potassium voltage-gated channel subfamily KQT member 1 (Homo sapiens), P51787 | CHO-K1 KCNQ1, FluxOR thallium flux fluorescence; active compounds read high | B-score at 10 µM | 1.3% of 310,000 active | AID 2642, 2010;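 active = compounds whose thallium flux B-score, printed positive for inhibition, exceeds three library SD while starting fluorescence stays within three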;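 also: channel opened by potassium depolarization with thallium stimulus after 20 min compound exposure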
KCNQ1 pot = potentiators or activators of KCNQ1 channel, primary screen, cell-based, thallium flux, high-throughput. Potassium voltage-gated channel subfamily KQT member 1 (Homo sapiens), P51787. AID 2648, 2010. CHO-K1 KCNQ1, thallium flux FluxOR fluorescence; active compounds read high. 0.35% of 310,000 active. B-score at 10 µM;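 active = fluorescence ratio B-score, a plate-corrected score, at least three library SD, with initial intensity B-score within 5 SD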
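Medium – assay buffer, equal DMSO in all wells · Material – CHO-K1 cell line with stable KCNQ1 potassium channel expression · Signal – kinetic FluxOR thallium fluorescence, 10-s 1-Hz baseline, 110-s post-stimulus read · Compound – single concentration per compound, DMSO matched to controls · Schedule – 37 °C overnight plating, 90-min dark dye load, 20-min compound pretreatment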
hERG rescue = hERG rescue from dofetilide block, primary screen, cell-based, CHO-hERG, FluxOR thallium flux, dofetilide IC70 | dofetilide IC70 present | activation (rescue from dofetilide block), less the hit threshold, % at 10 µM | 0.51% of 310,000 active;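 active = activation above the mean of controls blocked by dofetilide plus 5 SD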;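 also: thallium influx through hERG after potassium depolarization seen as dye fluorescence rise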
KCNK9 block = KCNK9 potassium channel inhibitors, primary screen, HEK293 cells, thallium flux; 1.2% of 310,000 active; Potassium channel subfamily K member 9 (Homo sapiens), Q9NPC2; B-score at 10 µM; FluxOR thallium flux fluorescence; active compounds read low; AID 488922, 2010;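 active = ratio B-score over 3 SD below the library mean, with starting fluorescence within 5 SD of its mean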;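 also: negative B-score means less thallium flux so channel inhibition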
Target sequence (Q9NPC2 whole entry, looked up): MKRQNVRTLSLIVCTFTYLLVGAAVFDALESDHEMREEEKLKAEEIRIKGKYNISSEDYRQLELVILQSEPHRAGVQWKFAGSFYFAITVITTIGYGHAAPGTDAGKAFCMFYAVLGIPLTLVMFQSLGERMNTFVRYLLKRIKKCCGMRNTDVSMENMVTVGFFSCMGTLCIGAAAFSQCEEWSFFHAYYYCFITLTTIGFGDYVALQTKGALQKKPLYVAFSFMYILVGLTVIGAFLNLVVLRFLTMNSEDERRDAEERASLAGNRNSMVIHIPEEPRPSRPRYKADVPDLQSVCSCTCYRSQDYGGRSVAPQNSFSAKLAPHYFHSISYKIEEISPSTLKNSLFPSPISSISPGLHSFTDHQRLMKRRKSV
KCNK3 inh = human KCNK3 channel inhibitors, primary screen, CHO cells, FluxOR thallium flux, B-score; FluxOR fluorescence; active compounds read low; 0.84% of 340,000 active; B-score at 10 µM; Potassium channel subfamily K member 3 (Homo sapiens), O14649;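 active = B-score under library mean minus 4 SD, starting fluorescence ratio at most library mean plus 5 SD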;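 also: more negative B-score means stronger inhibition of thallium flux through KCNK3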
An asterisk follows results filed as active; i = inactive; . = not tested or not shown. Most compounds without a hit are left out; they make up all but 3.1% or so of the library.

SMILES	KCNQ1 block	KCNQ1 pot	hERG rescue	KCNK9 block	KCNK3 inh
COC(=O)N1C(=O)[C@@](Cc2ccccc2)(c2ccccc2)N1C(=O)OC	i	i	5.4*	i	i
COc1ccccc1C(=O)NNC(=O)C(=O)Nc1cccc(Cl)c1C	i	94*	65.0*	i	i
O=C(CSc1nnc(COc2ccc(F)cc2)o1)N1c2ccccc2CCc2ccccc21	i	i	-9.7	-13*	i
COC(=O)N/N=C/c1cc(N=Nc2ccccc2Cl)ccc1O	i	i	-9.8	-7.95*	i
COC(=O)c1ccccc1NC(=S)NC(=O)COc1ccccc1Cl	i	i	-12.2	i	i
O=C(CC(=O)c1cc(Cl)ccc1O)c1ccccc1	i	18*	-3.3	i	i
COc1cccc(Cn2cnc3c(NS(=O)(=O)c4ccc(Cl)cc4Cl)c(C)c(C)cc32)c1	i	i	-3.0	i	i
CN1CC=C2C(C#N)=C(N)C(C#N)(C#N)[C@H](c3cccc(Cl)c3)C2C1 (some centres not stated)	8*	i	-11.1	i	i
CCCn1c(=O)c2[nH]c(-c3ccc(OCC(=O)Nc4ccc(C#N)cc4)cc3)nc2n(CCC)c1=O	.	.	.	.	i
CCOC(=O)N1CCN(C(=O)/C(=C/c2cccc3ccccc23)NC(=O)c2ccc(OC)c(OC)c2)CC1	i	i	-11.9	i	i
O=S(=O)(c1ccc(F)cc1)N1CCN(C(=S)NCC2CCCO2)CC1 (configuration not stated)	i	i	-7.2	i	i
Cc1c(Br)ccc(NC(=O)Cn2nc(-c3cccs3)ccc2=O)c1C	i	i	-13.0	i	i
CN(/N=C/c1ccc(-c2ccc([N+](=O)[O-])cc2)o1)c1ccccc1	8*	i	-6.2	i	i
CS(=O)(=O)Nc1nc2n(n1)C(c1ccccc1)C=C(c1ccc(Br)cc1)N2 (configuration not stated)	12*	i	-17.3	i	i
Cc1[nH]c(=O)[nH]c(=O)c1NS(=O)(=O)c1ccc2c(c1)CCCC2	i	i	-3.4	i	i
COc1ccc(CCNC(=O)CSc2nnc3ccc(-c4cccnc4)nn23)cc1OC	i	i	-4.6	i	i
COC(=O)CCNC(=O)CCc1ccc(S(=O)(=O)N2CCCCCC2)cc1	.	.	.	.	i
Oc1c(C(Nc2cccc(C(F)(F)F)c2)c2ccncc2)ccc2cccnc12 (configuration not stated)	13*	i	-3.6	i	i
CC(C)CN=Cc1c(O)c([N+](=O)[O-])cc2oc3c(c12)CCCC3	i	15*	-4.9	i	i
C[C@@H]1CN(Cc2nc(-c3cnccn3)no2)C[C@H](C)O1	i	i	7.4*	i	i
O=C(/C=C/c1cn(CC(O)CN2CCCCC2)c2ccccc12)c1cccs1 (configuration not stated)	7*	i	-31.1	i	i
CCOc1ccc(CCNC(=O)COC(=O)c2cc([N+](=O)[O-])ccc2N2CCOCC2)cc1OCC	i	i	-12.9	i	i
O=C(Nc1ccccc1)c1ccc2nc(-c3ccco3)c(-c3ccco3)nc2c1	i	i	-10.4	i	i
CC(C)CN1C(=S)SC(C)(C)C1n1oc(=O)n(-c2ccc(Cl)cc2)c1=O (configuration not stated)	15*	i	-9.6	i	-10.6*
CCCCN(CCCC)c1nc(OC)nc(-n2nnc(C(C)=O)c2C)n1	i	i	-15.9	-6.6*	i
SMILES	KCNQ1 block	KCNQ1 pot	hERG rescue	KCNK9 block	KCNK3 inh
C=CCN(CC=C)C(=S)NC(=O)c1ccc([N+](=O)[O-])cc1	i	10*	41.8*	i	i
Cc1[nH]c2ccccc2c1CCN(Cc1cccnc1)C(=S)Nc1cccc(F)c1	i	i	-26.4	-7.55*	i
Nc1c(C(=O)NCc2ccccc2)nnn1Cc1ccccc1	i	i	-8.5	i	i
CC(C)NC(=O)COc1ccc(S(=O)(=O)N(C)Cc2ccccc2)cc1	i	i	-8.9	i	i
COc1ccccc1C(=O)NNC(=O)C(=O)NCc1ccccc1	i	7*	10.3*	i	i
Cc1ccc(C(NC(=O)C2CCCCC2)c2c(O)ccc3ccccc23)cc1 (configuration not stated)	9*	i	-16.4	i	i
Cc1[nH]c2c(ccc3cccnc32)c1C	i	i	-8.7	i	i
N#CC1=C(N)NC(SCC(=O)Nc2ccc(Br)cc2)=C(C#N)C12CCCCC2	9*	i	-13.9	i	i
O=c1cc(-c2ccc(Cl)cc2)nc(N2CCN(c3ccccc3)CC2)[nH]1	i	i	-5.6	-7.22*	i
CC[n+]1c(C=C2C=C(C)OC(C)=C2)sc2ccccc21	10*	i	-31.2	i	i
O=C(O)CC(=O)Nc1cc(Cl)ccc1O	i	i	-1.1	i	i
COc1cc(C(=O)NS(=O)(=O)c2ccccc2C)ccc1Cc1cn(C)c2ccc(NC(=O)OC3CCCC3)cc12	10*	i	-32.9	i	.
Cc1ccccc1CN1C(=O)[C@H]2Cc3c([nH]c4ccccc34)C(C)(C)N2C1=O	i	i	-2.6	i	i
S=C(Nc1cccc(Cl)c1)Nc1ccccc1Oc1ccccc1	8*	i	-6.5	i	i
COc1ccccc1Nc1nc(-c2ccccc2)nc2ccccc12	i	i	-10.0	-7.17*	i
COc1cc(/C=C2\C(=N)N3N=C(S(C)(=O)=O)SC3=NC2=O)ccc1OCCOc1ccccc1C	6*	i	-8.1	i	i
CCOc1ccc(NC(=O)CN(C)C(=O)CCc2ccccc2Cl)cc1OCC	i	i	-22.1	i	i
S=C(Nc1ccc(N2CCOCC2)cc1)Nc1ccc2nc(-c3ccco3)c(-c3ccco3)nc2c1	6*	i	-25.4	-7.13*	i
Cc1ccc2[nH]c(=O)c(CN(CCCN(C)C)C(=S)NCCc3ccccc3)cc2c1	i	10*	-9.1	i	i
C=C1CCN(c2ccc(C(=O)NCc3ccc(OC)cc3)cc2[N+](=O)[O-])CC1	i	i	-7.0	i	i
